What all share (type): ADME
Data set [1] can be described thus: Half-life was evaluated by chemical hydrolysis. A digest of the protocol: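 pH 12.0 buffer (0.01 N NaOH, isotonic phosphate 0.5 mM) at 37.0 ± 0.1 °C, with an initial ester concentration of 120 µM. Timed samples were quenched 1:10 in cold methanol (12 µM final) and analysed by HPLC. The pseudo-first-order rate constant came from a linear regression of ln(peak area) versus time, and the half-life was derived from it.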

Data set [2] is described as follows: Half-life in rat blood evaluated by enzymatic hydrolysis. Put shortly: (§1)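 Incubation in fresh heparinized male Sprague-Dawley rat blood (used within 30 min) at 37.0 ± 0.1 °C, compound added in methanol at 1:10. Timed samples were quenched in cold methanol and centrifuged; the supernatant (12 µM final) was analysed by HPLC for ester and acid metabolite.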
For a further data set, the species on record is Rattus norvegicus. Description: Evaluation of apparent pseudo-first-order hydrolytic rate constant(k) by enzymatic hydrolysis in rat blood at 37+/-0.1 degree Centigrade. A digest of the protocol: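 Freshly drawn heparinized blood from male Sprague-Dawley rats, used within 30 min. Compound in methanol (0.1 mL) was mixed with blood (0.9 mL) at 37.0 ± 0.1 °C. Timed aliquots were mixed with cold methanol, frozen and centrifuged (24 000 rpm, 3 min), giving a final sample concentration of 12 µM. Ester loss was followed by HPLC of the supernatant, and the pseudo-first-order k was obtained from ln(peak area) versus time.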

Data set [3] can be described thus: Evaluated for apparent pseudo first-order hydrolytic rate constant(K) in chemical hydrolysis.
Data set [4] in a line: Half-life in rat blood; evaluated by enzymatic hydrolysis. A digest of the protocol: as §1

Turning to `CC(C)(C)NCC(O)c1cc2cccc(CC(=O)OC3CCCCC3)c2o1` (centres undefined), the values for the half-life in data set [1] and in data set [2] were 15.2 min and 6.2 min, respectively. The k in the data set filed under Rattus norvegicus was determined as 0.111 min⁻¹; in data set [3], 0.045 min⁻¹.

In the case of `CC(C)(C)NCC(O)c1cc2cccc(CC(=O)OC(C)(C)C)c2o1` (centres undefined), the half-life in data set [1] came to 75.7 min; in data set [2] it was 99 min. The k worked out at 0.007 min⁻¹ in the data set listed under Rattus norvegicus and 0.091 min⁻¹ in data set [3].

On to `CCOC(=O)Cc1cccc2cc(C(O)CNC(C)(C)C)oc12` (centres undefined), for which the half-life was 8.2 min in data set [1] and < 0.15 min in data set [4]. Besides, the k in data set [3] turned out to be 0.084 min⁻¹.

With `CSCOC(=O)Cc1cccc2cc(C(O)CNC(C)(C)C)oc12` (centres undefined), the half-life in data set [1] is 25 min; in data set [2], < 0.15 min. Besides, the k in data set [3] turned out to be 0.027 min⁻¹.

Consider `COC(=O)Cc1cccc2cc(C(O)CNC(C)(C)C)oc12` (centres undefined), for which the half-life in data set [1] was 7.2 min; in data set [2] it was < 0.15 min. Moreover, in data set [3], the k turned out to be 0.096 min⁻¹.

Consider `CC(C)(C)NCC(O)c1cc2cccc(CC(=O)OCCC34C[C@H]5C[C@@H](C3)C[C@@H](C4)C5)c2o1` (some centres undefined), for which the values for the half-life in data set [1] and in data set [2] were 150 min and < 0.15 min, respectively. In data set [3], the k amounted to 0.0016 min⁻¹.

As to `CC(C)OC(=O)Cc1cccc2cc(C(O)CNC(C)(C)C)oc12` (centres undefined), the half-life in data set [1] was determined as 45.7 min; in data set [2] it was 16.6 min. The k in the data set listed under Rattus norvegicus came out at 0.0417 min⁻¹; in data set [3], 0.015 min⁻¹.

Usually half-life stands for the time needed for the level to fall by half in the phase considered. High values mean slow decline, low ones rapid decline.

The values are drawn from ChEMBL document CHEMBL1133717, “Soft drugs. 12. Design, synthesis, and evaluation of soft bufuralol analogues” (J Med Chem, 2000).
